In ChEMBL document CHEMBL1128681, “Studies on the monoamine oxidase (MAO)-catalyzed oxidation of phenyl-substituted 1-methyl-4-phenoxy-1,2,3,6-tetrahydropyridine derivatives: factors contributing to MAO-A and MAO-B selectivity” (J Med Chem, 1995):

Key:
[1] = substrate: CN1CC=C(Oc2ccc([N+](=O)[O-])cc2)CC1; assay: (§1) Michaelis-Menten constant for Monoamine oxidase B catalyzed oxidation (KM).; set-up: species or system Bos taurus
Method in brief: (§2)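 MAO-B at 0.08 μM final; activity was calibrated with MPTP at 30 °C and the preparation was stored at –15 °C. Substrate range 100–2000 μM in 100 mM sodium phosphate pH 7.4, with spectrophotometric initial oxidation rates. KM and kcat derived from double-reciprocal plots, and kcat/KM calculated from them.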

[2] = substrate: Cc1cccc(OC2=CCN(C)CC2)c1; assay: as §1; set-up: species or system Bos taurus; method in brief: as §2
[3] = substrate: COc1ccc(OC2=CCN(C)CC2)cc1; assay: as §1; set-up: species or system Bos taurus; method in brief: as §2
[4] = substrate: CN1CC=C(Oc2ccccc2Cl)CC1; assay: as §1; set-up: species or system Bos taurus; method in brief: as §2
[5] = substrate: COc1ccccc1OC1=CCN(C)CC1; assay: as §1; set-up: species or system Bos taurus; method in brief: as §2
[6] = substrate: CN1CC=C(Oc2cccc(-c3ccccc3)c2)CC1; assay: as §1; set-up: species or system Bos taurus; method in brief: as §2
[7] = substrate: Cc1ccc(OC2=CCN(C)CC2)cc1; assay: as §1; set-up: species or system Bos taurus; method in brief: as §2
[8] = substrate: CN1CC=C(Cc2ccccc2)CC1; assay: as §1; set-up: species or system Bos taurus; method in brief: as §2
[9] = substrate: Cc1ccccc1OC1=CCN(C)CC1; assay: as §1; set-up: species or system Bos taurus; method in brief: as §2
[10] = substrate: CN1CC=C(Oc2ccccc2-c2ccccc2)CC1; assay: as §1; set-up: species or system Bos taurus; method in brief: as §2
[11] = substrate: CN1CC=C(Oc2cccc(Cl)c2)CC1; assay: as §1; set-up: species or system Bos taurus; method in brief: as §2
[12] = substrate: CN1CC=C(Oc2ccccc2[N+](=O)[O-])CC1; assay: as §1; set-up: species or system Bos taurus; method in brief: as §2
[13] = substrate: CN1CC=C(Oc2cccc([N+](=O)[O-])c2)CC1; assay: as §1; set-up: species or system Bos taurus; method in brief: as §2
[14] = substrate: CN1CC=C(Oc2ccc(Cl)cc2)CC1; assay: as §1; set-up: species or system Bos taurus; method in brief: as §2
[15] = substrate: COc1cccc(OC2=CCN(C)CC2)c1; assay: as §1; set-up: species or system Bos taurus; method in brief: as §2
[16] = substrate: CN1CC=C(Oc2ccc([N+](=O)[O-])cc2)CC1; assay: (§3) Michaelis-Menten constant for Monoamine oxidase A-catalyzed oxidation (KM).
Method in brief: (§4)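 MAO-A at 0.16 μM final, raised to 0.32 μM for one slowly oxidized substrate. The MAO-A preparation was diluted with 3 volumes of phosphate buffer just before use, and its activity was re-checked bimonthly with kynuramine at 30 °C. Substrates at 100–2000 μM in 100 mM sodium phosphate pH 7.4; initial rates by spectrophotometry. kcat and KM from double-reciprocal plots; kcat/KM as their ratio.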

[17] = substrate: Cc1cccc(OC2=CCN(C)CC2)c1; assay: as §3; method in brief: as §4
[18] = substrate: COc1ccc(OC2=CCN(C)CC2)cc1; assay: as §3; method in brief: as §4
[19] = substrate: CN1CC=C(Oc2ccccc2Cl)CC1; assay: as §3; method in brief: as §4
[20] = substrate: COc1ccccc1OC1=CCN(C)CC1; assay: as §3; method in brief: as §4
[21] = substrate: CN1CC=C(Oc2cccc(-c3ccccc3)c2)CC1; assay: as §3; method in brief: as §4
[22] = substrate: Cc1ccc(OC2=CCN(C)CC2)cc1; assay: as §3; method in brief: as §4
[23] = substrate: CN1CC=C(Cc2ccccc2)CC1; assay: as §3; method in brief: as §4
[24] = substrate: Cc1ccccc1OC1=CCN(C)CC1; assay: as §3; method in brief: as §4
[25] = substrate: CN1CC=C(Oc2ccccc2-c2ccccc2)CC1; assay: as §3; method in brief: as §4
[26] = substrate: CN1CC=C(Oc2cccc(Cl)c2)CC1; assay: as §3; method in brief: as §4
[27] = substrate: CN1CC=C(Oc2ccccc2[N+](=O)[O-])CC1; assay: as §3; method in brief: as §4
[28] = substrate: CN1CC=C(Oc2cccc([N+](=O)[O-])c2)CC1; assay: as §3; method in brief: as §4
[29] = substrate: CN1CC=C(Oc2ccc(Cl)cc2)CC1; assay: as §3; method in brief: as §4
[30] = substrate: COc1cccc(OC2=CCN(C)CC2)c1; assay: as §3; method in brief: as §4

B1: Amine oxidase [flavin-containing] B (Bos taurus) (protein)
chain: MSSKCDVVVVGGGISGMAAAKLLHDSGLNVIVLEARDRVGGRTYTLRNQKVKYVDLGGSYVGPTQNHILRLSKELGLETYKVNEVERLIHHTKGKSYPFRGSFPSVWNPITYLDHNNLWRTMDDMGREIPSDAPWKAPLAEQWDLMTMKELLDKICWTESSKQLAILFVNLCVTAEIHEVSALWFLWYVKQCGGTTRIFSTSNGGQERKFVGGSGQVSERIMDLLGDRVKLERPVIHIDQTGENVLVETLNHELYEAKYVISAVPPVLGMKIHFNPPLPMMRNQLITRVPLGSVIKSIVYYKEPFWRNMDYCGSMIIEGEEAPVAYALDDTKPDGSYPAIIGFILAHKARKLARLTKEERLKKLCDLYAKVLGSQEALHPVHYEEKNWCEEQYSGGCYTSYFPPGIMTQYGRVLRQPVGRIYFAGTETATHWSGYMEGAVEAGERAAREILHAMGKIPEDEIWLPEPESVDVPAKPITTTFLQRHLPSVPGLLKLIGLTTIFSATALGFLAHKRGLLVRI
[1]
  Km: 443 µM
  kcat: 1.4 s⁻¹
  kcat/Km: 3180 M⁻¹ s⁻¹
[2]
  Km: 116 µM
  kcat: 3.37 s⁻¹
  kcat/Km: 29100 M⁻¹ s⁻¹
[3]
  Km: 474 µM
  kcat: 5.9 s⁻¹
  kcat/Km: 12400 M⁻¹ s⁻¹
[4]
  Km: 220 µM
  kcat: 3.02 s⁻¹
  kcat/Km: 13700 M⁻¹ s⁻¹
[5]
  Km: 313 µM
  kcat: 5.7 s⁻¹
  kcat/Km: 12400 M⁻¹ s⁻¹
[6]
  Km: 346 µM
  kcat: 3.67 s⁻¹
  kcat/Km: 10600 M⁻¹ s⁻¹
[7]
  Km: 106 µM
  kcat: 3.57 s⁻¹
  kcat/Km: 33600 M⁻¹ s⁻¹
[8]
  Km: 180 µM
  kcat: 10.7 s⁻¹
  kcat/Km: 59700 M⁻¹ s⁻¹
[9]
  Km: 98 µM
  kcat: 2.92 s⁻¹
  kcat/Km: 29700 M⁻¹ s⁻¹
[10]
  Km: 691 µM
  kcat: 1.52 s⁻¹
  kcat/Km: 2200 M⁻¹ s⁻¹
[11]
  Km: 308 µM
  kcat: 3.73 s⁻¹
  kcat/Km: 12200 M⁻¹ s⁻¹
[12]
  Km: 86 µM
  kcat: 1.13 s⁻¹
  kcat/Km: 13100 M⁻¹ s⁻¹
[13]
  Km: 105 µM
  kcat: 2.47 s⁻¹
  kcat/Km: 23500 M⁻¹ s⁻¹
[14]
  Km: 254 µM
  kcat: 5.93 s⁻¹
  kcat/Km: 23400 M⁻¹ s⁻¹
[15]
  Km: 337 µM
  kcat: 4.05 s⁻¹
  kcat/Km: 12000 M⁻¹ s⁻¹

B2: Amine oxidase [flavin-containing] A (Homo sapiens) (protein)
chain: MENQEKASIAGHMFDVVVIGGGISGLSAAKLLTEYGVSVLVLEARDRVGGRTYTIRNEHVDYVDVGGAYVGPTQNRILRLSKELGIETYKVNVSERLVQYVKGKTYPFRGAFPPVWNPIAYLDYNNLWRTIDNMGKEIPTDAPWEAQHADKWDKMTMKELIDKICWTKTARRFAYLFVNINVTSEPHEVSALWFLWYVKQCGGTTRIFSVTNGGQERKFVGGSGQVSERIMDLLGDQVKLNHPVTHVDQSSDNIIIETLNHEHYECKYVINAIPPTLTAKIHFRPELPAERNQLIQRLPMGAVIKCMMYYKEAFWKKKDYCGCMIIEDEDAPISITLDDTKPDGSLPAIMGFILARKADRLAKLHKEIRKKKICELYAKVLGSQEALHPVHYEEKNWCEEQYSGGCYTAYFPPGIMTQYGRVIRQPVGRIFFAGTETATKWSGYMEGAVEAGERAAREVLNGLGKVTEKDIWVQEPESKDVPAVEITHTFWERNLPSVSGLLKIIGFSTSVTALGFVLYKYKLLPRS
[16]
  Km: 169 µM
  kcat: 1.37 s⁻¹
  kcat/Km: 8050 M⁻¹ s⁻¹
[17]
  Km: 212 µM
  kcat: 7.18 s⁻¹
  kcat/Km: 33900 M⁻¹ s⁻¹
[18]
  Km: 47 µM
  kcat: 1.22 s⁻¹
  kcat/Km: 25800 M⁻¹ s⁻¹
[19]
  Km: 83 µM
  kcat: 3.4 s⁻¹
  kcat/Km: 41000 M⁻¹ s⁻¹
[20]
  Km: 75 µM
  kcat: 0.95 s⁻¹
  kcat/Km: 12700 M⁻¹ s⁻¹
[21]
  Km: 232 µM
  kcat: 21.5 s⁻¹
  kcat/Km: 92800 M⁻¹ s⁻¹
[22]
  Km: 129 µM
  kcat: 1.3 s⁻¹
  kcat/Km: 10000 M⁻¹ s⁻¹
[23]
  Km: 103 µM
  kcat: 0.467 s⁻¹
  kcat/Km: 4600 M⁻¹ s⁻¹
[24]
  Km: 108 µM
  kcat: 4.5 s⁻¹
  kcat/Km: 41700 M⁻¹ s⁻¹
[25]
  Km: 426 µM
  kcat: 4.08 s⁻¹
  kcat/Km: 9580 M⁻¹ s⁻¹
[26]
  Km: 82 µM
  kcat: 5.97 s⁻¹
  kcat/Km: 72800 M⁻¹ s⁻¹
[27]
  Km: 306 µM
  kcat: 6.83 s⁻¹
  kcat/Km: 22300 M⁻¹ s⁻¹
[28]
  Km: 174 µM
  kcat: 4.95 s⁻¹
  kcat/Km: 28500 M⁻¹ s⁻¹
[29]
  Km: 63 µM
  kcat: 3.15 s⁻¹
  kcat/Km: 50100 M⁻¹ s⁻¹
[30]
  Km: 176 µM
  kcat: 8.2 s⁻¹
  kcat/Km: 46600 M⁻¹ s⁻¹
